# In ChEMBL document CHEMBL1139946, “1-Aryl-4,6-dihydropyrazolo[4,3-d][1]benzazepin-5(1H)-ones: a new class of antiproliferative agents with selectivity for human leukemia and breast cancer cell lines” (Eur J Med Chem, 2007):
# Legend:
# [1] = biological target: Insulin-like growth factor 1 receptor (Homo sapiens) (UniProt P08069); assay: Inhibition of IGF1R at 10 uM
# [2] = biological target: Serine/threonine-protein kinase PAK 4 (Homo sapiens) (UniProt O96013); assay: Inhibition of PAK4 at 10 uM
# [3] = biological target: Proto-oncogene tyrosine-protein kinase Src (Homo sapiens) (UniProt P12931); assay: Inhibition of SRC at 10 uM
# [4] = biological target: RAC-alpha serine/threonine-protein kinase (Homo sapiens) (UniProt P31749); assay: Inhibition of AKT1 at 10 uM
# NCI-H460 = assay: Antiproliferative activity against human NCI-H460 cells at 100 uM after 48 hrs relative to control; type: functional; conditions: NCI-H460, 48 h
# In short: (§1)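 NCI three-cell-line prescreen (MCF7 breast, NCI-H460 non-small cell lung, SF-268 CNS). Cells inoculated and preincubated in microtiter plates, then exposed to test agent at 10^-4 M for 48 h. Alamar blue end-point read-out. Growth of treated cells expressed as percent of untreated control cells.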
# [5] = biological target: Aurora kinase B (Homo sapiens) (UniProt Q96GD4); assay: Inhibition of aurora B at 10 uM
# [6] = biological target: Cyclin-dependent kinase 4 (Homo sapiens, UniProt P11802); assay: Inhibition of CDK4
# [7] = biological target: T1, Serine/threonine-protein kinase PLK4 (Homo sapiens) (UniProt O00444); assay: Inhibition of SAK at 10 uM
# T1 sequence (whole entry): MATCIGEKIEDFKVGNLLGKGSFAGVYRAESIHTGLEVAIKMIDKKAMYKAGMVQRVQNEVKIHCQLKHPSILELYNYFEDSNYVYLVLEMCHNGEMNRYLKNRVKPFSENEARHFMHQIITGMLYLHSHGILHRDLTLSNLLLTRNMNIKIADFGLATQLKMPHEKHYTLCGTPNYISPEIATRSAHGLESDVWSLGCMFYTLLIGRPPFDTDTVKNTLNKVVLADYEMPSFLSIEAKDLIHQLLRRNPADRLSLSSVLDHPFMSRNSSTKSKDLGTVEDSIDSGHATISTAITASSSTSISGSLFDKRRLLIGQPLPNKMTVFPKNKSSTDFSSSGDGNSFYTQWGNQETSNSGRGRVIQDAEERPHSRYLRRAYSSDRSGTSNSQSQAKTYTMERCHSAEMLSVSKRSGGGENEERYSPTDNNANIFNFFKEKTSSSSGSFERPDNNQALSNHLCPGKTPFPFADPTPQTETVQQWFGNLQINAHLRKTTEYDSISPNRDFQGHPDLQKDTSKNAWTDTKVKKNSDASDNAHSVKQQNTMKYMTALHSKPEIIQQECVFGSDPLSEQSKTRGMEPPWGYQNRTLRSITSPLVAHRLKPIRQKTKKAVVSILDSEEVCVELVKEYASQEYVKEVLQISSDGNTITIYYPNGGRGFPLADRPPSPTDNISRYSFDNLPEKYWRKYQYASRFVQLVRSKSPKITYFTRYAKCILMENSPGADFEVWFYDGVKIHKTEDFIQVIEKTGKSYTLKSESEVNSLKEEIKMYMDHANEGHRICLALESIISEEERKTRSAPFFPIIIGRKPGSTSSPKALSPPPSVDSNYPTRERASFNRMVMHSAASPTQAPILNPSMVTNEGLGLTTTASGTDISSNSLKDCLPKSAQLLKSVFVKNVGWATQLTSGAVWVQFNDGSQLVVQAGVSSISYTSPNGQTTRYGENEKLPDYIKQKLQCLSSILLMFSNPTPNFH
# Homo sapiens [8] = species on record: Homo sapiens; assay: Inhibition of CK2-alpha1 at 10 uM
# [9] = biological target: Vascular endothelial growth factor receptor 3 (Homo sapiens, UniProt P35916); assay: Inhibition of VEGFR3 at 10 uM
# [10] = biological target: Serine/threonine-protein kinase PLK1 (Homo sapiens) (UniProt P53350); assay: Inhibition of PLK1 at 10 uM
# [11] = biological target: T2, Aurora kinase A (Homo sapiens) (UniProt O14965); assay: Inhibition of aurora A at 10 uM
# T2 sequence (whole entry): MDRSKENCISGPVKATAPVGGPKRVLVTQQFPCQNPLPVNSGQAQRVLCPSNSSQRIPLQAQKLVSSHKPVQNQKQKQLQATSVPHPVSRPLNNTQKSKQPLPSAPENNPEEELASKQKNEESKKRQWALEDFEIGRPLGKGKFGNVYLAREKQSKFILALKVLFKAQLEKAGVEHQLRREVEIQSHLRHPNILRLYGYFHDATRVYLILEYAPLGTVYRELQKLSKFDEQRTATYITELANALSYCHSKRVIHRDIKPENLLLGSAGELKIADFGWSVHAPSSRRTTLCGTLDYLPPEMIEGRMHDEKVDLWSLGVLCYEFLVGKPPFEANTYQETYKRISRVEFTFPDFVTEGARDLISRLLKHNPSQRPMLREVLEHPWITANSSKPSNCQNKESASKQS
# SF-268 = assay: Antiproliferative activity against human SF268 cells at 100 uM after 48 hrs relative to control; type: functional; conditions: SF-268, 48 h; in short: as §1
# Homo sapiens [12] = species on record: Homo sapiens; assay: Inhibition of CDK4/cyclinD1 at 10 uM
# [13] = biological target: Platelet-derived growth factor receptor beta (Homo sapiens) (UniProt P09619); assay: Inhibition of PDGFRbeta at 10 uM
# [14] = biological target: Receptor-type tyrosine-protein kinase FLT3 (Homo sapiens, UniProt P36888); assay: Inhibition of FLT3
# Sequence of Proto-oncogene tyrosine-protein kinase Src (Homo sapiens) (P12931 2-536 limits assumed): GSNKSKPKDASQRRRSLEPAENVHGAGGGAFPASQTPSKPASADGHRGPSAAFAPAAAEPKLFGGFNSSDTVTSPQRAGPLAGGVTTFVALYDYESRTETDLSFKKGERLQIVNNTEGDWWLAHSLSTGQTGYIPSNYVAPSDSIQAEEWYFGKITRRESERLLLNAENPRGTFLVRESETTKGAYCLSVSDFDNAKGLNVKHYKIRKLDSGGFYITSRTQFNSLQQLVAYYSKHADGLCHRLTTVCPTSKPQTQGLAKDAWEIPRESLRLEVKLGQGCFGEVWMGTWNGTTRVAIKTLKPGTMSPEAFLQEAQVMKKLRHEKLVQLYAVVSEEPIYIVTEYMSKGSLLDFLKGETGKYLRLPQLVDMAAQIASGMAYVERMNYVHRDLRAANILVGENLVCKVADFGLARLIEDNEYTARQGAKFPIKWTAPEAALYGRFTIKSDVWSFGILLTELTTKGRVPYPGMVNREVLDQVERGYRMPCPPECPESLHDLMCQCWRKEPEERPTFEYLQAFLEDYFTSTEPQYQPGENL
# Sequence of Vascular endothelial growth factor receptor 3 (P35916 whole entry): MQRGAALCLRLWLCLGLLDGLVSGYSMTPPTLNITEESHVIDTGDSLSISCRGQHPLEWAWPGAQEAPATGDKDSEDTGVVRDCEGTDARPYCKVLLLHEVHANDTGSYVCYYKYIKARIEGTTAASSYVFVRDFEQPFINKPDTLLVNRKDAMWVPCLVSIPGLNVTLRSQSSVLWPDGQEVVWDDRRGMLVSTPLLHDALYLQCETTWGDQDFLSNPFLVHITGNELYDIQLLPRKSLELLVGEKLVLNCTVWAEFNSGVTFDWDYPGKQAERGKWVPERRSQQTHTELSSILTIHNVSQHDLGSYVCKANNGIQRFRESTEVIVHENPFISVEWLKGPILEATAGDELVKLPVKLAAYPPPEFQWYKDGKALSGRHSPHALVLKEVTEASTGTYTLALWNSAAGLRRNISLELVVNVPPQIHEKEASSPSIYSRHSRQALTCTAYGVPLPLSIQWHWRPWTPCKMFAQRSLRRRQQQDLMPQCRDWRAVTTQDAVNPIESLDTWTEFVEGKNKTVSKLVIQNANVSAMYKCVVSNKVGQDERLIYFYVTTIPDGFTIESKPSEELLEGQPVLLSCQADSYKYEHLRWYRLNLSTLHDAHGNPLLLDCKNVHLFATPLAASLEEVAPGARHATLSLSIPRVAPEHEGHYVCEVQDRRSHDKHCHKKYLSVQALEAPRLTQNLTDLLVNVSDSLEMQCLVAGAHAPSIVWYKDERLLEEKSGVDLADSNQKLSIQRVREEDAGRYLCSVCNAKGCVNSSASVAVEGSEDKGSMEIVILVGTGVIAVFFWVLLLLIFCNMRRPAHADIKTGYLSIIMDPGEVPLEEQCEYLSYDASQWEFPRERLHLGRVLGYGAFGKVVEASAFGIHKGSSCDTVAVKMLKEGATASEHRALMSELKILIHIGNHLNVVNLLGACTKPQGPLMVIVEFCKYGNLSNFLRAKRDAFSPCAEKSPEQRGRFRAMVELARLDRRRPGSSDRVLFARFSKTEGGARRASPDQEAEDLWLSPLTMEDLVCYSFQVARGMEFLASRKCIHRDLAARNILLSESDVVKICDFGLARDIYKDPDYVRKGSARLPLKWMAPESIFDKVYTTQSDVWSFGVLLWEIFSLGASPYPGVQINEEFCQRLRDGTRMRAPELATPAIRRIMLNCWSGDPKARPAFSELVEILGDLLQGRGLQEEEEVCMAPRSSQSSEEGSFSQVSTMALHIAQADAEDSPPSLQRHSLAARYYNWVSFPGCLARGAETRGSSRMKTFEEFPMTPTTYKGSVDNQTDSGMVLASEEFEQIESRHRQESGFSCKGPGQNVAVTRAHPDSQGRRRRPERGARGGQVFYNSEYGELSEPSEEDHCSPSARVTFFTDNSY
# Sequence of Platelet-derived growth factor receptor beta (Homo sapiens) (P09619 whole entry): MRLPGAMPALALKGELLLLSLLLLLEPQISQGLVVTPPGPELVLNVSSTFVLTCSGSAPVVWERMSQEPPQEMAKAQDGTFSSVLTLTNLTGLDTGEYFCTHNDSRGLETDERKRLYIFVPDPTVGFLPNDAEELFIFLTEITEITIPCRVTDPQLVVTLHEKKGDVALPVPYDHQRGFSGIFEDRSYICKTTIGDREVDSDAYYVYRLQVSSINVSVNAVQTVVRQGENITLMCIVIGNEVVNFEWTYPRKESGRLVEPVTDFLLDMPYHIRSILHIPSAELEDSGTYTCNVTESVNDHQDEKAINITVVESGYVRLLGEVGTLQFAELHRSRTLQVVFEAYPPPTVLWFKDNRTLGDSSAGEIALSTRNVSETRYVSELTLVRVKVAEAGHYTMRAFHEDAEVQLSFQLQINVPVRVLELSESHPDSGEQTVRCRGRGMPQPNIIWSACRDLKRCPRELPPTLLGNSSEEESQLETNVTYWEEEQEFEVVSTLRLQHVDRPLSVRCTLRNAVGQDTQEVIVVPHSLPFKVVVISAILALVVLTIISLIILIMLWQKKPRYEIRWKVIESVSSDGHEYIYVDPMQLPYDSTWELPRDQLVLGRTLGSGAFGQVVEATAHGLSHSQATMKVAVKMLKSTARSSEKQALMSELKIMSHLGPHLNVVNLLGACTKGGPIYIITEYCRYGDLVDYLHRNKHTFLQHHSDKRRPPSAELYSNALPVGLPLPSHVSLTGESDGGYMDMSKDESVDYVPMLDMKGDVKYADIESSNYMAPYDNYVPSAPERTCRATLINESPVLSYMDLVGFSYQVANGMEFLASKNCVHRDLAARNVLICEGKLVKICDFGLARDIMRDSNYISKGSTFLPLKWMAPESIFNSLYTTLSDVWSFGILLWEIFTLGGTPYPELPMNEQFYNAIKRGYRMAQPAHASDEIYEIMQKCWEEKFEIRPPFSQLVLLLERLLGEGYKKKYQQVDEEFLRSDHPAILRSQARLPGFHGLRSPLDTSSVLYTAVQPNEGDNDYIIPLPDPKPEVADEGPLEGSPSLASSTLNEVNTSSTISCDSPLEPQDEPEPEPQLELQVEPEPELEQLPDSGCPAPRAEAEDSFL
# Sequence of Serine/threonine-protein kinase PAK 4 (Homo sapiens) (O96013 whole entry, looked up): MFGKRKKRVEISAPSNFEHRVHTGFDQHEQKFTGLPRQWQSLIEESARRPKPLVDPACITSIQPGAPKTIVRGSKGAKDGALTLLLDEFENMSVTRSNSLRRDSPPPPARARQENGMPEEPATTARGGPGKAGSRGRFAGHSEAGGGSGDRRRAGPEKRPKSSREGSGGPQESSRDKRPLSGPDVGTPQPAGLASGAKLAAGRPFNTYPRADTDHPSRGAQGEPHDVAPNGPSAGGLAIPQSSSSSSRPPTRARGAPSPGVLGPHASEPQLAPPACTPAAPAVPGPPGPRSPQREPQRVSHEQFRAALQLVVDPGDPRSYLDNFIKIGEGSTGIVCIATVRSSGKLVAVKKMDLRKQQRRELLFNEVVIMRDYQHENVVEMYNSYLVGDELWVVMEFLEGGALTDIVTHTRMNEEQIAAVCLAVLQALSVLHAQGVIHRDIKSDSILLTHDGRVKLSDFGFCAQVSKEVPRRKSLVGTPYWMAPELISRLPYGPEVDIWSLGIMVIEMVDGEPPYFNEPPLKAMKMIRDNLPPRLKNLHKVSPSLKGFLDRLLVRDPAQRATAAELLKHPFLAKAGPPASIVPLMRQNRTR
# Sequence of Serine/threonine-protein kinase PLK1 (Homo sapiens) (P53350 whole entry): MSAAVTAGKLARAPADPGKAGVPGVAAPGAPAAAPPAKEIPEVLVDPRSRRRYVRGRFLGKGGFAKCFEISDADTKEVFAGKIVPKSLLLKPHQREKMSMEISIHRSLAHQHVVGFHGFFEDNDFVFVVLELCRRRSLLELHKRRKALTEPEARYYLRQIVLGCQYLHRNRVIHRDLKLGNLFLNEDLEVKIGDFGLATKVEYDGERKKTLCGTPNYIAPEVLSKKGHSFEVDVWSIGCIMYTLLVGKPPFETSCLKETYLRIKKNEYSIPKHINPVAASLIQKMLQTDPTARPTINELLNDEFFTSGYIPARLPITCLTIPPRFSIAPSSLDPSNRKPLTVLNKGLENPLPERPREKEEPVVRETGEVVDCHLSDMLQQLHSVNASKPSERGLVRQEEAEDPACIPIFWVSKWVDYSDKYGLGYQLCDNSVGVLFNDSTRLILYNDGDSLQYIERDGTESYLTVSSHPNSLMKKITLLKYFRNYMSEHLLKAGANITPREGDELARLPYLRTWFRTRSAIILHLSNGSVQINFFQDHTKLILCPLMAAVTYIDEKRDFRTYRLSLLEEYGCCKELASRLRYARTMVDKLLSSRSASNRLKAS
# Sequence of RAC-alpha serine/threonine-protein kinase (Homo sapiens) (P31749 whole entry): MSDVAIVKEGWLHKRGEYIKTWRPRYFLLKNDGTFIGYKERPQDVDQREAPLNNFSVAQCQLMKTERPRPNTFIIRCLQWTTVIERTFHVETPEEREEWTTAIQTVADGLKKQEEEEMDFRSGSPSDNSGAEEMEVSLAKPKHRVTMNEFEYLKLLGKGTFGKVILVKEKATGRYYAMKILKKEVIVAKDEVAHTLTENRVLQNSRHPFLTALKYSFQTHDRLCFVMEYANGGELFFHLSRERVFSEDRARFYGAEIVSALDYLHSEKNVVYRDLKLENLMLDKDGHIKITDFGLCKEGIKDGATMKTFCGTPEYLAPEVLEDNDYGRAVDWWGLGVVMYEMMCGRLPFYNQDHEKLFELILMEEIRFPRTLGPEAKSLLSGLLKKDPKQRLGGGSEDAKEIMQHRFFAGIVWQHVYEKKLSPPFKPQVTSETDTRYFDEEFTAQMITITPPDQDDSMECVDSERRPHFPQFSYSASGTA
# Sequence of Aurora kinase B (Homo sapiens) (Q96GD4 whole entry): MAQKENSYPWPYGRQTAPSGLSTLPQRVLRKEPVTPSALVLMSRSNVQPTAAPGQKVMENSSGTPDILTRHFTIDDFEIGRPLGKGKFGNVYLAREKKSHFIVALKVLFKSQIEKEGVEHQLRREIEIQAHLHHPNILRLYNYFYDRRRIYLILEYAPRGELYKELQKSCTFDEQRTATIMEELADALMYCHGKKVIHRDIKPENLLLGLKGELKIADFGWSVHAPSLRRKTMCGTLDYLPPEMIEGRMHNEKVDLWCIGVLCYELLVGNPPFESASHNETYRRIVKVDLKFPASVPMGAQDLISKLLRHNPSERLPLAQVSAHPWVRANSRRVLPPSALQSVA
Compound,inhibition [1] [%],inhibition [2] [%],inhibition [3] [%],inhibition [4] [%],"growth, % of control at 100 µM (NCI-H460) [%]",inhibition [5] [%],IC50 [6] [µM],inhibition [7] [%],inhibition (Homo sapiens [8]) [%],inhibition [9] [%],inhibition [10] [%],inhibition [11] [%],"growth, % of control at 100 µM (SF-268) [%]",inhibition (Homo sapiens [12]) [%],inhibition [13] [%],IC50 [14] [µM]
O=C1Cc2cnn(-c3cccc(Cl)c3)c2-c2ccccc2N1,< 40,< 40,< 40,< 40,39,< 40,> 10,< 40,< 40,< 40,< 40,< 40,101,> 40,< 40,
O=C1Cc2cnn(-c3ccc(Cl)cc3)c2-c2ccccc2N1,< 40,< 40,< 40,< 40,41,< 40,,< 40,< 40,< 40,< 40,< 40,80,< 40,< 40,> 10
